Test system: MS2 coat protein
Assay: apparent Kd, MS2 coat protein; higher = weaker binding; RNA-MaP array; FMN 200 µM where present
Summary of the method: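 Stalled E. coli RNA polymerase transcribed the designs on Illumina sequencing-chip clusters. SNAP-549-labelled MS2 coat protein was titrated from 0.7 or 1.5 nM, doubling to 3 µM, without and then with constant ligand, in 100 mM Tris-HCl pH 7.5, 80 mM KCl, 4 mM MgCl2, BSA, DTT, yeast tRNA and Tween-20. Per-cluster binding curves were fitted to green signal normalised to red-channel RNA signal and control-cluster median Fmax. The apparent Kd is the median of the filtered fits.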

[1] = designed as: OFF switch for flavin mononucleotide, no ligand
[2] = ligand present: flavin mononucleotide, designed as: OFF switch for flavin mononucleotide
[3] = designed as: ON switch for flavin mononucleotide, no ligand
[4] = ligand present: flavin mononucleotide, designed as: ON switch for flavin mononucleotide

| Sequence | apparent Kd [1] [nM] | apparent Kd [2] [nM] | apparent Kd [3] [nM] | apparent Kd [4] [nM] |
| --- | --- | --- | --- | --- |
| UGUGCGUUGAUCUUCGAUCGGUGUACAUGAGGAUCACCCAUGUAGGAUAUUCAAAGACGCAGAUAGGAGAAGGACAUCGGUUUU | 18 | 19.8 | – | – |
| CUCUUACAUGAGGAUCACCCAUGUGUUGUCGUGGGAGGAUAUCCUGGUUCGGUGGCGUUGGGAGAAGGCCUAUGUC | – | – | 722 | 242 |
| UGCCAAGCAGGAUAUGCACGUAAUAACAUGAGGAUCACCCAUGUGACCGAUUUAUAUUCUGCAGAAGGGCUUGGAU | 54.9 | 152 | – | – |
| AGUGCCAUGUAGAAGGGAGAUCUGAUUCAGAUCUCAGGAUAUACAUGAGGAUCACCCAUGUAAAUGCACUGCACGAGAGUGCAA | 12.5 | 30.9 | – | – |
| ACAAUGUUAGGAUAUCUGAGAAUUAGUCUCGACUAGUCGAAGGAGAAGGAACAUGAGGAUCACCCAUGUAGAUC | 43.4 | 275 | – | – |
| GAAAUGAUGAUAGGAUAUCCACAGACAUGAGGAUCACCCAUGUUUAUGGGACGAAUCCUUGUGCAGGAGAAGGAUCGUCACUAU | 64.7 | 39.5 | – | – |
| CGAGCUGCCAGAGGAUAAUGGACAUGAGGAUCACCCAUGUGUCAGGAUAUGGGUUUCACAUGGACUCAGAAGGGACCAGCCCGA | – | – | 107 | 30.2 |
| GUUUCGGGAGGAUAUGCGUGGAUUAUUCUCGUAUGUUGUUUACAUGAGGAUCACCCAUGUAGAAGGUCUGGAGC | 193 | 300 | – | – |
| GUAGAGUAGUGAGGAUAUACGAGUUCGAUAGAACGGCGAUCCAUUAAUACAUGAGGAUCACCCAUGUAGAAGGCACUUCUCUAC | 6.4 | 69.3 | – | – |
| AAUAUGAGCUGGUAUAAACCCGAAACAUGAGGAUCACCCAUGUAGGAUAUCAGCACGAUAAGUGCUGAGAAGGACAUCCAGCUC | 14.5 | 14.5 | – | – |
| GGAGCAACAUGAGGAUCACCCAUGUAGGAUAUCGCUAUUGUAAUCAUGAAACAUGAUUACAAUAGCGAGAAGGACAUAUGCUUU | 9.32 | 11.9 | – | – |
| UGAAAUCAUGUAGGAUAUGCAUGGCGAAGCUACGCAGAAGGACAUGAGGAUCACCCAUGUGCUAGCUACCGGAUACGGUGGCAA | 99.1 | 230 | – | – |
| AAUUAGGUCACAGGAUAUACAACUUCCAAUGCUGUAGAAGGGUGUCACAUACUUAGCUGACAUGAGGAUCACCCAUGUAUCCAC | – | – | 184 | 70.5 |
| AAAAAGUCAGGAUAUGCGAAGGCGUCUGAUAGACGAGGCUAGCAGAAGGGACAUGAGGAUCACCCAUGUAAAAA | 31.9 | 45.2 | – | – |
| GGCGGCGCGGGCCACCGCAGGACCAGAAGGACAUGAGGAUCACCCAUGUAGCAGAACAGGGCGGUGUAGGAUAUGGCAGGCUCG | 24.9 | 45.8 | – | – |
| AAAUAAAGCAGUGUGGUAAGAUCACAUGAGGAUCACCCAUGUAAGGAUAUGACGAGCAAAGCUCGUCAGAAGGUACGUCACUGC | 34 | 133 | – | – |
| CUGAGUAGUCAGGAUAUGCUGUACAAAAGUACAGCAGAAGGGAUUACAUGAGGAUCACCCAUGUUGUCUUCAUG | 160 | 316 | – | – |
| UUAUACGUUGAGGAUAUGCGAAUUAGUAUAGUUGCAGAAGGCGAUACAUGAGGAUCACCCAUGUUCAUGGGCAU | 127 | 243 | – | – |
| AGUGUGUGGCAGGAUAUGCGAUUUGUCGGUGAAGCAGAAGGGUCUACAUGAGGAUCACCCAUGUGUGCGGUUGA | 141 | 381 | – | – |
| AGCUACACCCAGAAGGACAUGAGGAUCACCCAUGUAGGAUAUGGGACACACAGUGCCAUGUAGAGAAAUUACGCUAGUGUAGCG | – | – | 14.3 | 8.42 |
| AACUCGUCAGGAUAUGCAUGCAGUUGCUGCAUUUCGCCGUUGCAGAAGGGACAUGAGGAUCACCCAUGUAGGUC | 42.4 | 37.2 | – | – |
| CCGCCCUGAGGAUAUCCACCCUCAUACAUGAGGAUCACCCAUGUUCACCCUUGGGUUCCCGGAGAAGGCAGUUUUC | 306 | 521 | – | – |
| AUCUUUAACAUAGGAUAUAGUAUGAAGGUUUAUUUAGAAGGAUGUCACAUGAGGAUCACCCAUGUAUUAGGAUUACCCAUGUAU | 30.1 | 23.1 | – | – |
| AAUCACAUGAGGAUCACCCAUGUGCCAGAAGGCACAAAUCUGCCUGGUGCGCCCGGGCUUCUCUGUGAGGAUAUGGAAAAGAAG | – | – | 309 | 76 |
| UUGGACGUCGUAGGAUACGUAGGAUAUUCCUACAUGAGGAUCACCCAUGUUGACAUGGAAGAAGGACAGAAGGACGAUGUCCAU | – | – | 71.6 | 4.95 |
| GAGAGAUAGUAGGAUAUUCUGUACGGGUGACCAGGAGAAGGACUAACAUGAGGAUCACCCAUGUGGCUGGUCAU | 15.9 | 16.2 | – | – |
| GUACUGAAGCUUUGCUUUAGUCGUACAUGAGGAUCACCCAUGUAGGAUAUGGUAGGCUAUGCUUACUAGAAGGAUAGAGUGAUC | 88.8 | 46.4 | – | – |
| CAUAAGAUAGGAUAUACAGGCCCGUCUUUAUAUUGAUCCCGACAUGAGGAUCACCCAUGUAGAAGGAUCAUAUG | 13.7 | 15.2 | – | – |

| Sequence | apparent Kd [1] [nM] | apparent Kd [2] [nM] | apparent Kd [3] [nM] | apparent Kd [4] [nM] |
| --- | --- | --- | --- | --- |
| GGACAUUUACAGAAGGGCAAAUUUUAUAUUGAAUAUUUAGUUCUGAUUUGCAGGAUAUGUUUUACAUGAGGAUCACCCAUGUCC | – | – | 59.9 | 27.9 |
| GCAGGGUAUGAGAAGGCAUAAUUUAUCUUACCACAUGUUUACAUGAGGAUCACCCAUGUUUCCAAUGAGGAUAUCAUACCGUGC | 10.9 | 9.89 | – | – |
| AGCAUGUGAGGAUAUGCGGACUCCGGUAAAGCUGGAGUCCAGUAGAAGGCACAUGAGGAUCACCCAUGUGAGAU | 59.7 | 212 | – | – |
| AUGUGGUUCCCGGCCGUCGUGUACGAGGAUAUCCUCGAACAUGAGGAUCACCCAUGUAACGUUGUGGAGAAGGCGUACGCUCGG | – | – | 31.3 | 5.48 |
| GGAUAGGACAGAGGAUAUACGUGCUAGAGAUACUAGCAAAAUUACCUCACAUGAGGAUCACCCAUGUAGAAGGCUGUCCUAUCG | 5.29 | 60.6 | – | – |
| GCGAUUUUGUAGAAGGUACGUGAUAAGACAAAGUAAGGAUAUACUGACAUGAGGAUCACCCAUGUAUAAAUAGUUAACAGUCGC | – | – | 18.5 | 11.7 |
| CCAUUCAGAGGAUAUGCGCAUAGAUAAGACUUUUUUUUUUAACAUGAGGAUCACCCAUGUAGAAGGCUGUAACC | 23.2 | 23.1 | – | – |
| AAGACUAGAGGAUAUACAUGAGGAUCACCCAUGUAACUGUCAGGUGACUGACGGAAAUGUAGAAGGCUAGUCAA | 16.2 | 37.9 | – | – |
| AUGAUUAUACAAGGAUAUCAAUUGUAUACAAGUCUUACAUGAGGAUCACCCAUGUUAAAUUUUUUUGAGAAGGUGUGUUGUCAG | – | – | 35.6 | 30.6 |
| UUAUACAUUCGAGGAUAUCGGAGAGAGAUCAUUCGAGAAGGCGAUUCAUGAUGUAUUAUCCUGGACAUGAGGAUCACCCAUGUA | – | – | 101 | 68.1 |
| AAUUAGGUCACAGGAUAUACAUCAUCCAUAGCUGUAGAAGGGUGUCAAAAUAAUAUCUGACAUGAGGAUCACCCAUGUUUCCAC | – | – | 25 | 14.5 |
| AGCUACGUUUCGUAGCAGCUAGGUGAGGAUAUUCAAUUUUUCACAUGAGGAUCACCCAUGUAUGUGAAGAAGGCGCCUAGAAAG | – | – | 13.3 | 4.77 |
| UUAAAUCAUGUAGGAUAUGCAUGGCGAAGCUACGCAGAAGGACAUGAGGAUCACCCAUGUGCUAGCGUCUGGAAACAGAUGCAA | 56 | 269 | – | – |
| GUAGCAUGCAGGCAGGAUAUUCAUAUUAAAACAUGAGGAUCACCCAUGUAGGCCGAAAGGCCUUGGGAGAAGGGCCACAUGCUAC | – | – | 786 | 52.6 |
| GCCGAUUAAGUGAGGAUAUACCUAUGGAUACAUAGGUAGAAGGUACAUGAGGAUCACCCAUGUUCCUUAACGGC | 11.4 | 13.2 | – | – |
| AAUCCACAUGAGGAUCACCCAUGUGAGGAUAUGUCCAUAUUCGGCAAAUCGGAUAUGGACAGAAGGCACAUAAA | 32.9 | 87.1 | – | – |
| GUCGGAAACGACAAAAGUAUGGAUCCAGAAGGCAUGACACAUGAGGAUCACCCAUGUCUAAGACAUGAGGAUAUGGAUCCAUAC | – | – | 5.24 | 3.67 |
| AGAUAUAACUCAGGAUAUCAGCAUGGGUAGAUCACAUGAGGAUCACCCAUGUGCAUGUCCCGGCAUGAGAAGGGAGUAACGCAA | – | – | 43.2 | 52.2 |
| AAUCAUUAUCGUUAUUUAUAUUAUUCAGAAGGACAAUUAAUAGCACAUGAGGAUCACCCAUGUUUGUAGGAUAUGAUGUUAUAC | – | – | 15.2 | 7.95 |
| CGUCUAUGCAAGAAGGCAUGAAACAUGAGGAUCACCCAUGUCAAAGACAUGAGGAUAUUGCAUAGACGAAAAGUGCGAAAGCAC | – | – | – | 3.32 |
| CAAGCCAUUCGCAACUGCCGGCCGCAGGAUAUGGGUCGUUUAUACAUGAGGAUCACCCAUGUCGCCUAGAAGGGCGGCUGGGUC | – | – | 260 | 38.9 |
| UAUAAGAACGAAGGAUAUGGUUACAUGAGGAUCACCCAUGUAUGUAUAUUGAUCUAGUAUUAUAACCAGAAGGUCGAGAGUAUA | 16.1 | 27.1 | – | – |
| AGCUACGUUUCGUAGCAGCUAGGUGAGGAUAUCCACUCUACAUGAGGAUCACCCAUGUUAACAUGGGAGAAGGCGCCUAGAAAG | – | – | 104 | 11.8 |
| CUGCGGGCCAUAGGAUAUGCGCAGAAUUAGCAAGCAGAAGGGUGGAUCGUACAAUAAUAACUACAUGAGGAUCACCCAUGUGCU | – | – | 235 | 56.1 |
| UAUAUGUCAGGAUAUCGCAACUGCGCGCGCAAGAAUCAUAACGAGAAGGGACAUGAGGAUCACCCAUGUACACU | 18.6 | 25.7 | – | – |
| CUCUCUCAUCGAGGAUAUCGAACUUCCACCCUUCGAGAAGGCGACAUGAGGAUCACCCAUGUAAGGAGGACACUCACUCACACA | 22.6 | 20.9 | – | – |
| UCUCGUUUCGCAGGAUAUGCUGGUCGGAAAUAAACCGGCCACAUGAGGAUCACCCAUGUGCCACAGCAGAAGGGUGACACUAGA | – | – | 527 | 53.9 |

— the EternaBench riboswitch data
